Measured values from ChEMBL document CHEMBL3217426, “Synthesis and in vitro biological evaluation of pyrazole group-containing analogues for PDE10A” (Medchemcomm, 2013).

How the values were obtained:
[1] = target: cAMP and cAMP-inhibited cGMP 3',5'-cyclic phosphodiesterase 10A (Homo sapiens, UniProt Q9Y233); experiment: Inhibition of human recombinant PDE10A catalytic domain assessed reduction in [3H]cAMP hydrolysis preincubated with enzyme for 5 mins prior to substrate addition measured after 20 mins by scintillation proximity assay
Sequence of cAMP and cAMP-inhibited cGMP 3',5'-cyclic phosphodiesterase 10A (Q9Y233 whole entry, the tested form may be a part): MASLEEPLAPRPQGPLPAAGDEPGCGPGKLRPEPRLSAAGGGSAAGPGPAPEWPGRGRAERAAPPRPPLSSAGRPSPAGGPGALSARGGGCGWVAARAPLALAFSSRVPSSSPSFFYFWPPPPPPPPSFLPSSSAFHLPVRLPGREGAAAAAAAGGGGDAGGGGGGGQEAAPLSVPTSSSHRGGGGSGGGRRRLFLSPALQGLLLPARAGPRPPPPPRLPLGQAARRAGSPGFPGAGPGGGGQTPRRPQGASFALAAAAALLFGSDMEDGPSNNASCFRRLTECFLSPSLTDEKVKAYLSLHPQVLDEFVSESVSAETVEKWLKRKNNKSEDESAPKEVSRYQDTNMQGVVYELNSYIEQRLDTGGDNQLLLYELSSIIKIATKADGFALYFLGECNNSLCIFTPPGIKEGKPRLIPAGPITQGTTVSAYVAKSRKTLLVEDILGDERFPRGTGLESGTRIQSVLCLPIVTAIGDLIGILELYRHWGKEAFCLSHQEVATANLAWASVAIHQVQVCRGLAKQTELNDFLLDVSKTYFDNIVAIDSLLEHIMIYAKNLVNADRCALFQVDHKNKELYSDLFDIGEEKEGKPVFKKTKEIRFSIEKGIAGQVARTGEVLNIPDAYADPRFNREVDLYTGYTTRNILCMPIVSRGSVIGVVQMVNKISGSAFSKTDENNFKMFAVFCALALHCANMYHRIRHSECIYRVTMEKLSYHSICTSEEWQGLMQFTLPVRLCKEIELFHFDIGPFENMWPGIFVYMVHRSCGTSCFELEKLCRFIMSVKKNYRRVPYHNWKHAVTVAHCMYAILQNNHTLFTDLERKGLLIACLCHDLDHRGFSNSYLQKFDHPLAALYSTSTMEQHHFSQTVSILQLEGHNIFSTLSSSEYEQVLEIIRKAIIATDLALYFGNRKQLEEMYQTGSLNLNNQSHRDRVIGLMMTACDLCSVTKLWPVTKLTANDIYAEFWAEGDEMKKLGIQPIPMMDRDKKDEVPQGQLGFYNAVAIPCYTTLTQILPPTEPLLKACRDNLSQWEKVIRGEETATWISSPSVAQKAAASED
Outline: (§1)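 [3H]cAMP (40 nCi/mL, 1/3 Km) was added, then 20 min on ice (~30% turnover). Stopped with yttrium silicate SPA beads, settled 1.5 h at room temperature, CPM counted. IC50 from one-site competitive nonlinear fit, at least two independent runs.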

[2] = target: cGMP-inhibited 3',5'-cyclic phosphodiesterase 3B (Homo sapiens, UniProt Q13370); experiment: Inhibition of human recombinant PDE3B assessed reduction in [3H]cAMP hydrolysis preincubated with enzyme for 5 mins prior to substrate addition measured after 20 mins by scintillation proximity assay; outline: as §1
Sequence of cGMP-inhibited 3',5'-cyclic phosphodiesterase 3B (Q13370 whole entry): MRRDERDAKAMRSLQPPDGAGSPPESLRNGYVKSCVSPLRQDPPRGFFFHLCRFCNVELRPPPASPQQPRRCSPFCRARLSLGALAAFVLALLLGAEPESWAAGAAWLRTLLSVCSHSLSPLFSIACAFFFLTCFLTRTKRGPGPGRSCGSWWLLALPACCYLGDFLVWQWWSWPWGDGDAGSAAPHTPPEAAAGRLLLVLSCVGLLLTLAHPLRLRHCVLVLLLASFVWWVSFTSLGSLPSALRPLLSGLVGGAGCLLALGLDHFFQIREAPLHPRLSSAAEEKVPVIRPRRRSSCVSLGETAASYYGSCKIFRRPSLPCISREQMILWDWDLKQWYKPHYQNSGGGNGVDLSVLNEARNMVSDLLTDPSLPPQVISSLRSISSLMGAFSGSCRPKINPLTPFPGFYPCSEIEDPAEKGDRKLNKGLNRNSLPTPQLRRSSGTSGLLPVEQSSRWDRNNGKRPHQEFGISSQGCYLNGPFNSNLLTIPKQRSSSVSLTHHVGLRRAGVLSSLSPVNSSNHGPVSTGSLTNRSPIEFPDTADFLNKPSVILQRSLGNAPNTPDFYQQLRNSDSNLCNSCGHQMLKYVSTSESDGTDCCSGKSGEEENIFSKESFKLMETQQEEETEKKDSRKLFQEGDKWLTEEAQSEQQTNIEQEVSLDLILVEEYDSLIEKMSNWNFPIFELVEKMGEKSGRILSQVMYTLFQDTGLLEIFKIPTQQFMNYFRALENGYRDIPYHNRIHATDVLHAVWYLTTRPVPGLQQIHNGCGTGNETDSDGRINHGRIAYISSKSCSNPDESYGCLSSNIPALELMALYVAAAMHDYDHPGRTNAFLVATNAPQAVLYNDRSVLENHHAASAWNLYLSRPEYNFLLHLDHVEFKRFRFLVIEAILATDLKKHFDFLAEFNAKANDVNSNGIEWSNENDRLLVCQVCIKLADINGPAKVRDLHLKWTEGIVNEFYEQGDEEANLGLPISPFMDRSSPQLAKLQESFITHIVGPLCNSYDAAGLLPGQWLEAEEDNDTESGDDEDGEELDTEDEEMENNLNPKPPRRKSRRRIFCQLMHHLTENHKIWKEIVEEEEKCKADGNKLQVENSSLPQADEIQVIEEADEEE

[3] = target: 3',5'-cyclic-AMP phosphodiesterase 4A (Homo sapiens, UniProt P27815); experiment: Inhibition of human recombinant PDE4A assessed reduction in [3H]cAMP hydrolysis preincubated with enzyme for 5 mins prior to substrate addition measured after 20 mins by scintillation proximity assay; outline: as §1
Sequence of 3',5'-cyclic-AMP phosphodiesterase 4A (P27815 whole entry): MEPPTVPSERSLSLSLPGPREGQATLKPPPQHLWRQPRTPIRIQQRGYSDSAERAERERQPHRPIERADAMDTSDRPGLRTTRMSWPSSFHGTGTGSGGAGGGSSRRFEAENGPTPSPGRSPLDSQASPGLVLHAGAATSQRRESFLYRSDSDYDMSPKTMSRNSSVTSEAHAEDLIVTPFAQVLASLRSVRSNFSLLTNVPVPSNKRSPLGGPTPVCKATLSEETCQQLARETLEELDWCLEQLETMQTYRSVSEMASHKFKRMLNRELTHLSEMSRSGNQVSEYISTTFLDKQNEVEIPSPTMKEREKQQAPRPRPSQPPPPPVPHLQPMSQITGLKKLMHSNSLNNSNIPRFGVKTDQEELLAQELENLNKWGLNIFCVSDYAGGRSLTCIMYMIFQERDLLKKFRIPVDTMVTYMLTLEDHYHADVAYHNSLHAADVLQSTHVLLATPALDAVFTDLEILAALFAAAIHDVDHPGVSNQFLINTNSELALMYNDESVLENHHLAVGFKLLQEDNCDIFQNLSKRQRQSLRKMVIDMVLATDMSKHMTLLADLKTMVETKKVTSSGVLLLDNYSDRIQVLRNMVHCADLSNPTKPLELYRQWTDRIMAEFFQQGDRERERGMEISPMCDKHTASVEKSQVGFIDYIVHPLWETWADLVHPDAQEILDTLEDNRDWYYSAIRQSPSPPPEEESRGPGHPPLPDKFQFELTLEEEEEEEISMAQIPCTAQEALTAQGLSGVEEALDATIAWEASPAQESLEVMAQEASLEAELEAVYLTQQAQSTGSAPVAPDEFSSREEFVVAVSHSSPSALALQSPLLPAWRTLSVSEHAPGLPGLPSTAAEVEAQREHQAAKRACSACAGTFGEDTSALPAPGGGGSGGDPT

[4] = target: cGMP-inhibited 3',5'-cyclic phosphodiesterase 3A (Homo sapiens, UniProt Q14432); experiment: Inhibition of human recombinant PDE3A assessed reduction in [3H]cAMP hydrolysis preincubated with enzyme for 5 mins prior to substrate addition measured after 20 mins by scintillation proximity assay; outline: as §1
Sequence of cGMP-inhibited 3',5'-cyclic phosphodiesterase 3A (Q14432 whole entry): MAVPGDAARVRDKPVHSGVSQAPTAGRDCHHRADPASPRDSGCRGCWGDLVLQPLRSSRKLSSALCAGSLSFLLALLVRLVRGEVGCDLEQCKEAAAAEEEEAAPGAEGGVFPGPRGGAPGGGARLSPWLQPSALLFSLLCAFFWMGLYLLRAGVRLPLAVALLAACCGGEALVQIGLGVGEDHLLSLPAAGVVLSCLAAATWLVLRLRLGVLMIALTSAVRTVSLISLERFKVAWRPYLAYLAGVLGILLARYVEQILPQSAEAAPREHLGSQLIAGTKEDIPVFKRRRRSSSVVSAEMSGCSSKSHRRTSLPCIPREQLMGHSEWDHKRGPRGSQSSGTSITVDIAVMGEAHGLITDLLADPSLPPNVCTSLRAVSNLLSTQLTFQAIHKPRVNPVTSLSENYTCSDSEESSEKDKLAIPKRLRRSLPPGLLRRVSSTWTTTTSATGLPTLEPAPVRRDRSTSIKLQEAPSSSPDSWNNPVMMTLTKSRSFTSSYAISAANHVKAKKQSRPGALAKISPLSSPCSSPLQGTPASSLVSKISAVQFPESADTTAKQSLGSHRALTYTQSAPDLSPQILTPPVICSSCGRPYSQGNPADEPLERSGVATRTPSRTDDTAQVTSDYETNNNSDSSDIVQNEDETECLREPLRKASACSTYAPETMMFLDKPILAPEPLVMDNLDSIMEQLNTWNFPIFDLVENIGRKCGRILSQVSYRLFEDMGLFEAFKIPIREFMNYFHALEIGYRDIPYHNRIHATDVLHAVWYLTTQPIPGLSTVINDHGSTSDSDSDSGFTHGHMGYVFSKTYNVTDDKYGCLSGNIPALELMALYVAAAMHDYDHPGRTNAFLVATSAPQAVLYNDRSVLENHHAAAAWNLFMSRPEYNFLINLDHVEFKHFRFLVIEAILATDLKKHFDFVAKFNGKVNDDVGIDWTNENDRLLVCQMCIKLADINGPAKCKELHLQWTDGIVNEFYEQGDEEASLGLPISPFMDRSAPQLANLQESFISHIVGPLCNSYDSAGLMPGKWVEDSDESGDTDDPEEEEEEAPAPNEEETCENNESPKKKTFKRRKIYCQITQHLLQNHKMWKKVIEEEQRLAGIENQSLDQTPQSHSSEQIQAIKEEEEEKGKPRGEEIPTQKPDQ

[5] = target: 3',5'-cyclic-AMP phosphodiesterase 4B (Homo sapiens, UniProt Q07343); experiment: Inhibition of human recombinant PDE4B assessed reduction in [3H]cAMP hydrolysis preincubated with enzyme for 5 mins prior to substrate addition measured after 20 mins by scintillation proximity assay; outline: as §1
Sequence of 3',5'-cyclic-AMP phosphodiesterase 4B (Q07343 whole entry): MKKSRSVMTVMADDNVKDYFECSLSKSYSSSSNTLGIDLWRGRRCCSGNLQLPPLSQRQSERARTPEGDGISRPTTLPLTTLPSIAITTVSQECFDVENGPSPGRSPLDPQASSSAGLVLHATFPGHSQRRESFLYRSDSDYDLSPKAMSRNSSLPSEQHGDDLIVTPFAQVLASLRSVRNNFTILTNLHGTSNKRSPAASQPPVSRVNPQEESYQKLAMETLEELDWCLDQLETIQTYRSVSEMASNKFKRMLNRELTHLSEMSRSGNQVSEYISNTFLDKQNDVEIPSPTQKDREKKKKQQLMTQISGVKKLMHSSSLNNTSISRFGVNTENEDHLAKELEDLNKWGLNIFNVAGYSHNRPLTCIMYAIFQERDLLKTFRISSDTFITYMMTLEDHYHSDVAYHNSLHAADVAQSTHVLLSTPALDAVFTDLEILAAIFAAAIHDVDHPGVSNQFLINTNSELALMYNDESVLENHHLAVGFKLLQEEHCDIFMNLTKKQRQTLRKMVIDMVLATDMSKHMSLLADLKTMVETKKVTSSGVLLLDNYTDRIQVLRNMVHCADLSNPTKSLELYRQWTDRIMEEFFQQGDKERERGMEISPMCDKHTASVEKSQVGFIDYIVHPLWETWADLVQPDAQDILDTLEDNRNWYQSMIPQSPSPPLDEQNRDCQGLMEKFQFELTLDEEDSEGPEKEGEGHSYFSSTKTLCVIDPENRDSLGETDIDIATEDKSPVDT

Row | Compound | IC50 [1] | IC50 [2] | IC50 [3] | IC50 [4] | IC50 [5]
1 | COc1ccc2ccc(CSc3ccc(-c4nn(C)cc4-c4ccncc4)cc3)nc2c1 | 400 nM |  |  |  | 
2 | COc1ccc2nc(COc3ccc(-c4c(-c5ccncc5)cnn4C)cc3)ccc2c1 | 1.78 nM | 3 µM | 5.6 µM | 1.5 µM | 7.1 µM
3 | COc1ccc2nc(CNc3ccc(-c4c(-c5ccncc5)cnn4C)cc3)ccc2c1 | 4250 nM |  |  |  | 
4 | COc1cc(CSc2ccc(-c3nn(C)cc3-c3ccncc3)cc2)nc2ccccc12 | 168 nM |  |  |  | 
5 | COc1ccc2ccc(CNc3ccc(-c4nn(C)cc4-c4ccncc4)cc3)nc2c1 | 7400 nM |  |  |  | 
6 | COc1cc(CNc2ccc(-c3nn(C)cc3-c3ccncc3)cc2)nc2ccccc12 | 13900 nM |  |  |  | 
7 | COc1cc(CNc2ccc(-c3c(-c4ccncc4)cnn3C)cc2)nc2ccccc12 | 645 nM |  |  |  | 
8 | COc1ccc2nc(CNc3ccc(-c4nn(C)cc4-c4ccncc4)cc3)ccc2c1 | 7500 nM |  |  |  | 
9 | COc1ccc2nc(CSc3ccc(-c4nn(C)cc4-c4ccncc4)cc3)ccc2c1 | 415 nM |  |  |  | 
10 | COc1cc2ccccc2nc1COc1ccc(-c2c(-c3ccncc3)cnn2C)cc1 | 0.24 nM | 16.9 µM | 199 µM | 18.7 µM | 31.5 µM
11 | COc1cc(CSc2ccc(-c3c(-c4ccncc4)cnn3C)cc2)nc2ccccc12 | 1850 nM |  |  |  | 
12 | COc1cc2ccccc2nc1COc1ccc(-c2nn(C)cc2-c2ccncc2)cc1 | 0.4 nM | 82.7 µM | 3.85 µM | 123 µM | 3.43 µM
13 | COc1ccc2nc(CSc3ccc(-c4c(-c5ccncc5)cnn4C)cc3)ccc2c1 | 610 nM |  |  |  | 
14 | COc1ccc2ccc(CNc3ccc(-c4c(-c5ccncc5)cnn4C)cc3)nc2c1 | 5150 nM |  |  |  | 
15 | COc1ccc2ccc(CSc3ccc(-c4c(-c5ccncc5)cnn4C)cc3)nc2c1 | 635 nM |  |  |  | 
16 | COc1cccc2ccc(CSc3ccc(-c4c(-c5ccncc5)cnn4C)cc3)nc12 | 3050 nM |  |  |  | 
17 | COc1cc(COc2ccc(-c3c(-c4ccncc4)cnn3C)cc2)nc2ccccc12 | 0.36 nM | 4.8 µM | 4.18 µM | 29 µM | 5.06 µM
18 | COc1cccc2ccc(CNc3ccc(-c4c(-c5ccncc5)cnn4C)cc3)nc12 | 4600 nM |  |  |  | 
19 | COc1ccc2ccc(COc3ccc(-c4c(-c5ccncc5)cnn4C)cc3)nc2c1 | 95 nM |  |  |  | 

Other lines, results leading:

Row | IC50 [1] | IC50 [2] | IC50 [3] | IC50 [4] | IC50 [5] | Compound
20 | 10900 nM |  |  |  |  | COc1cccc2ccc(CNc3ccc(-c4nn(C)cc4-c4ccncc4)cc3)nc12
21 | 60 nM |  |  |  |  | COc1cccc2nc(COc3ccc(-c4nn(C)cc4-c4ccncc4)cc3)ccc12
22 | 635 nM |  |  |  |  | COc1cccc2ccc(CSc3ccc(-c4nn(C)cc4-c4ccncc4)cc3)nc12
23 | 41.5 nM |  |  |  |  | COc1cccc2ccc(COc3ccc(-c4nn(C)cc4-c4ccncc4)cc3)nc12
24 | 46 nM |  |  |  |  | COc1ccc2ccc(COc3ccc(-c4nn(C)cc4-c4ccncc4)cc3)nc2c1
25 | 199 nM |  |  |  |  | COc1cccc2ccc(COc3ccc(-c4c(-c5ccncc5)cnn4C)cc3)nc12
26 | 81.4 nM |  |  |  |  | COc1cccc2nc(COc3ccc(-c4c(-c5ccncc5)cnn4C)cc3)ccc12
27 | 0.28 nM | 3.85 µM | 2.56 µM | 27.5 µM | 1.79 µM | COc1cc(COc2ccc(-c3nn(C)cc3-c3ccncc3)cc2)nc2ccccc12
28 | 1.82 nM | 9.75 µM | 3.37 µM | 78 µM | 2.56 µM | COc1ccc2nc(COc3ccc(-c4nn(C)cc4-c4ccncc4)cc3)ccc2c1
